Experimental data: ChEMBL document CHEMBL1140243, “Synthesis and SAR of 2,3-diarylpyrrole inhibitors of parasite cGMP-dependent protein kinase as novel anticoccidial agents” (Bioorg Med Chem Lett, 2005)

Experiments:
Eimeria acervulina = experiment: Anticoccidial activity (percent reduction in oocyst production) against Eimeria acervulina in white leghorn chickens at 100 ppm; type: functional; design: scale not given: the % may be the effect or the level left
Summary of the method: (§1)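 White Leghorn chicks were acclimated, then at 3 days old sorted by weight and randomized to medicated or control diets. There were one or two replicates of two birds per treatment. After 24 h of premedication, one bird per replicate got E. acervulina and the other E. tenella, both drug-sensitive laboratory strains. Inocula were sporulated oocysts in tap water, 0.25 mL per bird, giving low-to-moderate infection.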

[1] = molecular target: cGMP-dependent protein kinase (Eimeria tenella, UniProt Q8MMZ8); experiment: In vitro inhibition of Eimeria tenella cGMP-dependent protein kinase
Sequence of cGMP-dependent protein kinase (Q8MMZ8 whole entry): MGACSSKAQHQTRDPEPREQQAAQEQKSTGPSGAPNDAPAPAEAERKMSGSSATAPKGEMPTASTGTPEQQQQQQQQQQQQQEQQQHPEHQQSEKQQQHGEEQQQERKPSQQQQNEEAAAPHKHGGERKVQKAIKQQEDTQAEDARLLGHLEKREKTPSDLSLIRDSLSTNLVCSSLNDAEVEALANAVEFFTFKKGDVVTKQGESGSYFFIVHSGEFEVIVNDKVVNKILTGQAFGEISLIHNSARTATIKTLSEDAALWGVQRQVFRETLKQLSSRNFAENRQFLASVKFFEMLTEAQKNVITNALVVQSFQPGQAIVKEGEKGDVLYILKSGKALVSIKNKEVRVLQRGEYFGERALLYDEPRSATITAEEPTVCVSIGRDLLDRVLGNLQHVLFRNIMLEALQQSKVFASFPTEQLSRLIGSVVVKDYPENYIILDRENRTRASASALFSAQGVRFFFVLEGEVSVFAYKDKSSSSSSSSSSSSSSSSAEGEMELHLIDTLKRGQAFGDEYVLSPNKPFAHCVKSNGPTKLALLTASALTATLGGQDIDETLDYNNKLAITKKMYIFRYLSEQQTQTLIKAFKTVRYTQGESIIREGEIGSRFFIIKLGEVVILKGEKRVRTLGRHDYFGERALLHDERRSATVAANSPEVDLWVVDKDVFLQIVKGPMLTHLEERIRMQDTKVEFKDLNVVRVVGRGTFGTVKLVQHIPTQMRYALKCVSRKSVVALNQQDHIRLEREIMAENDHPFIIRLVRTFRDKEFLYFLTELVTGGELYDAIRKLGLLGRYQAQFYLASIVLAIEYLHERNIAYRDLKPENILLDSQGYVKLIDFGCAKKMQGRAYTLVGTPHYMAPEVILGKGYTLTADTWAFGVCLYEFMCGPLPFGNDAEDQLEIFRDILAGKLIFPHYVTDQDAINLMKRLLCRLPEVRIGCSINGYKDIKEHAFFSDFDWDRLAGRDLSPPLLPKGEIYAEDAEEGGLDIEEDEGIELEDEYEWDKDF

Eimeria tenella = experiment: Anticoccidial activity (percent reduction in oocyst production) against Eimeria tenella in white leghorn chickens at 100 ppm; type: functional; design: scale not given: the % may be the effect or the level left; summary of the method: as §1
Gallus gallus = species on record: Gallus gallus; experiment: Anticoccidial activity (percent reduction in oocyst production) against Eimeria acervulina in white leghorn chickens at 25 ppm; type: functional; design: scale not given: the % may be the effect or the level left; summary of the method: as §1

Row | IC50 [1] [nM] | Structure (SMILES) | Activity (Eimeria acervulina) | Activity (Eimeria tenella) | Activity (Gallus gallus) [%]
1 | 0.53 | OCCCN1CCC(c2cc(-c3ccncc3)c(-c3ccc(F)cc3)[nH]2)CC1 | >=80% |  | 
2 | 0.28 | NCCN1CCC(c2cc(-c3ccncc3)c(-c3ccc(F)cc3)[nH]2)CC1 | <50% | <50% | 
3 | 0.7 | CN1CCC(c2cc(-c3ccncc3)c(-c3ccc(F)cc3)[nH]2)CC1 | >=80% | >=80% | 
4 | 0.046 | NCCCN1CCC(c2cc(-c3ccncc3)c(-c3ccc(F)cc3)[nH]2)CC1 | <50% | <50% | 
5 | 11.7 | CN1CCC(c2cc(-c3cccnc3)c(-c3ccc(F)cc3)[nH]2)CC1 |  | <50% | 
6 | 1.1 | OC1(CN2CCC(c3cc(-c4ccncc4)c(-c4ccc(F)cc4)[nH]3)CC2)CC1 | >=80% | >=80% | 
7 | 4.2 | CCCN1CCC(c2cc(-c3ccncc3)c(-c3ccc(F)cc3)[nH]2)CC1 | <50% | <50% | 
8 | 2 | CC(N)CN1CCC(c2cc(-c3ccncc3)c(-c3ccc(F)cc3)[nH]2)CC1 (stereo not drawn) | >=80% | >=80% | 
9 | 0.71 | OCCN1CCC(c2cc(-c3ccncc3)c(-c3ccc(F)cc3)[nH]2)CC1 | >=80% | >=80% | 
10 | 55 | CN1CCC(c2cc(-c3ccncc3)c(-c3ccc(C(F)(F)F)cc3)[nH]2)CC1 | <50% | <50% | 

Further lines, the compound ahead of its results:

Row | Structure (SMILES) | IC50 [1] [nM] | Activity (Eimeria acervulina) | Activity (Eimeria tenella) | Activity (Gallus gallus) [%]
11 | CN1CCC(c2cc(-c3ccncc3)c(-c3ccco3)[nH]2)CC1 | 11.1 | <50% | <50% | 
12 | CN1CCC(c2cc(-c3ccncc3)c(-c3nccs3)[nH]2)CC1 | 39.7 | <50% | <50% | 
13 | Cc1cnccc1-c1cc(C2CCN(C)CC2)[nH]c1-c1ccc(F)cc1 | 1.7 | <50% | <50% | 
14 | CN1CCC(c2[nH]c(-c3ccc(F)cc3)c(-c3ccncc3)c2Cl)CC1 | 1.02 | <50% |  | 
15 | CN1CCC(c2cc(-c3ccncc3)c(-c3ccc(F)cc3)o2)CC1 | 2.1 |  | <50% | 
16 | CN1CCC(c2cc(-c3ccncc3)c(-c3ccc(F)c(Cl)c3)[nH]2)CC1 | 0.44 |  | >=80% | 
17 | CN1CCC(c2cc(-c3ccc(F)cc3)c(-c3ccc(F)cc3)[nH]2)CC1 | 15.6 | <50% | <50% | 
18 | CN1CCC(c2nc(-c3ccc(F)cc3)c(-c3ccncc3)s2)CC1 | 1.5 |  | <50% | 0
19 | CN1CCC(c2cc(-c3ccccn3)c(-c3ccc(F)cc3)[nH]2)CC1 | 23.6 | <50% | <50% | 
20 | CN1CCC(c2cc(-c3ccncc3)c(-c3ccc(F)cc3)nn2)CC1 | 1000 | <50% | <50% | 
21 | CN1CCC(c2cc(-c3ccncc3)c(-c3ccc(F)cc3)s2)CC1 | 4.2 | >=80% | >=80% | 
